The source made the active and inactive calls. The calls are words filed in the database; no cut-off is given here.
Experiments:
[1] = test system: Epidermal growth factor receptor (Homo sapiens), P00533 [UNDEFINED MUTATION]; conditions: PC-9, dose 10-1000 nM
[2] = test system: Epidermal growth factor receptor (Homo sapiens), P00533 [UNDEFINED MUTATION]; conditions: PC-9, dose 10-1000 nM; remark: listed apart in the source
[3] = test system: Epidermal growth factor receptor (Homo sapiens), P00533 [UNDEFINED MUTATION]; conditions: PC-9, dose 10-1000 nM; remark: listed apart in the source
[4] = test system: Epidermal growth factor receptor (Homo sapiens), P00533 [UNDEFINED MUTATION]; conditions: PC-9, dose 10-1000 nM; remark: listed apart in the source
BaF3 [5] = assay: Inhibition of EGFR-C797S/T790M/L858R mutant in mouse BaF3 cells assessed as inhibition of EGFR phosphorylation at 10 to 1000 nM incubated for 6 hrs by Western blotting analysis; assay type: cell-based; conditions: dose 10-1000 nM
Method in brief: (§1)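 Ba/F3 cells expressing EGFR-L858R-series mutants treated with inhibitors for 6 h. SDS lysates quantified by BCA, run on SDS-PAGE and blotted to PVDF. Probed for phospho-EGFR (Tyr1068), total EGFR and downstream phospho-proteins.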

BaF3 [6] = assay: Inhibition of EGFR-C797S/T790M/L858R mutant expressed in mouse BaF3 cells assessed as inhibition of Akt phosphorylation at 10 to 1000 nM incubated for 6 hrs by Western blotting analysis; assay type: cell-based; conditions: dose 10-1000 nM
Method in brief: as §1

BaF3 [7] = assay: Inhibition of EGFR-C797S/T790M/L858R mutant expressed in mouse BaF3 cells assessed as inhibition of ERK phosphorylation at 10 to 1000 nM incubated for 6 hrs by Western blotting analysis; assay type: cell-based; conditions: dose 10-1000 nM
Method in brief: as §1

BaF3 [8] = assay: Inhibition of EGFR-C797S/T790M/L858R mutant in mouse BaF3 cells assessed as inhibition of S6 phosphorylation at 10 to 1000 nM incubated for 6 hrs by Western blotting analysis; assay type: cell-based; conditions: dose 10-1000 nM
Method in brief: as §1

Epidermal growth factor receptor (Homo sapiens), P00533 [UNDEFINED MUTATION], sequence (P00533 whole entry, looked up, stated change not applied): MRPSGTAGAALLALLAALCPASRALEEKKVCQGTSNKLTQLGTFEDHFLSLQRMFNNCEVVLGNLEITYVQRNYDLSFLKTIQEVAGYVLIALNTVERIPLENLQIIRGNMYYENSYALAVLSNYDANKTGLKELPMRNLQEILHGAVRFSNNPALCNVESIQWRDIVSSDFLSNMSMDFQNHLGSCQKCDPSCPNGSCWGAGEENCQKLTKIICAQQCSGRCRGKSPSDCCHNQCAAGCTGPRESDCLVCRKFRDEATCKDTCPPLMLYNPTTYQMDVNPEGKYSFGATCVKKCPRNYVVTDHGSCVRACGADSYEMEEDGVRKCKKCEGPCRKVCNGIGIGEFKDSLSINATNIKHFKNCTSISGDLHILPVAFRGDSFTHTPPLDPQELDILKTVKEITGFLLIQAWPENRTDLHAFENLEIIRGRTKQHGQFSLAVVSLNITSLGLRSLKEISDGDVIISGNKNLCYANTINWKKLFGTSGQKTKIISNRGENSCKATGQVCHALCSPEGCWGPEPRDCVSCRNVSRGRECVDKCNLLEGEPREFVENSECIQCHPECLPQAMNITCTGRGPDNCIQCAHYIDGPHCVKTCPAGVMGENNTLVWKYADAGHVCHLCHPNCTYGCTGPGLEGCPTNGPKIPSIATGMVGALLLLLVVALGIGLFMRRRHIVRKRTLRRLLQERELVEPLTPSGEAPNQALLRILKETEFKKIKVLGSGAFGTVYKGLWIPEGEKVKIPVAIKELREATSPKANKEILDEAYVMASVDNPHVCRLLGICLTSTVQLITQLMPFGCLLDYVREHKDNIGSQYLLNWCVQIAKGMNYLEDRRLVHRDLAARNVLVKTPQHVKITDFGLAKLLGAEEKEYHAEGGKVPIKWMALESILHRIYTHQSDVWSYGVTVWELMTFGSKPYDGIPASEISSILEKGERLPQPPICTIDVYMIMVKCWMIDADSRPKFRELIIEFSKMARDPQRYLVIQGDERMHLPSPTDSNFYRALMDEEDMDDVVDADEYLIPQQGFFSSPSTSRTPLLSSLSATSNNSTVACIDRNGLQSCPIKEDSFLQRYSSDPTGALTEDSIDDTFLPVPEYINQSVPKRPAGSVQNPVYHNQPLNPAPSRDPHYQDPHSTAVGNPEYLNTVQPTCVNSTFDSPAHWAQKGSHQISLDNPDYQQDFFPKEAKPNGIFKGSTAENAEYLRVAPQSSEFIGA

| inhibition [1] | inhibition [2] | inhibition [3] | inhibition [4] | SMILES | inhibition (BaF3 [5]) | inhibition (BaF3 [6]) | inhibition (BaF3 [7]) | inhibition (BaF3 [8]) |
| --- | --- | --- | --- | --- | --- | --- | --- | --- |
| Active | Active | Active | Active | COc1cc(N2CCC(N)CC2)ccc1Nc1ncc(Cl)c(-c2c[nH]c3ccccc23)n1 | – | – | – | – |
| – | – | – | – | COc1cc(N2CCC(N3CCN(C)CC3)CC2)ccc1Nc1ncc(Cl)c(Nc2ccccc2S(=O)(=O)C(C)C)n1 | inactive | inactive | inactive | inactive |
